Data set [1] relates to Klebsiella pneumoniae. As to the kind of experiment: Antibacterial activity against Klebsiella pneumoniae KC-1 assessed as growth inhibition at 128 to 0.002 mg/L incubated for 18 hrs at 37 degC by agar dilution method. Format: functional. The conditions noted are these: KC-1, 18 h. An outline of the steps:
(§1)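 Agar dilution on Mueller Hinton agar per Japanese Society of Chemotherapy standard method; about 10⁴ cfu inoculated onto plates holding two-fold dilution series; incubation 37°C, 18 h; MIC read as growth endpoint.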

Data set [2] deals with Klebsiella pneumoniae. As to the kind of experiment: Antibacterial activity against Klebsiella pneumoniae DT-S assessed as growth inhibition at 128 to 0.002 mg/L incubated for 18 hrs at 37 degC by agar dilution method. Format: functional. An outline of the steps: as §1
(In general: Agar dilution tests growth on a series of plates holding different concentrations.)

The test system of another data set is Salmonella typhimurium. As to the kind of experiment: Antibacterial activity against Salmonella typhimurium IFO13245 assessed as growth inhibition at 128 to 0.002 mg/L incubated for 18 hrs at 37 degC by agar dilution method. It is filed as functional, Salmonella enterica subsp. enterica serovar Typhimurium. The following applies: Salmonella enterica, IFO13245, 18 h. The method in brief:
as §1

A further data set has as its system Enterobacter cloacae. As to the kind of experiment: Antibacterial activity against Enterobacter cloacae IFO13535 assessed as growth inhibition at 128 to 0.002 mg/L incubated for 18 hrs at 37 degC by agar dilution method. It is filed as functional. The following applies: IFO13535, 18 h. An outline of the steps:
as §1

The next data set relates to Proteus vulgaris. As to the kind of experiment: Antibacterial activity against Proteus vulgaris IFO3167 assessed as growth inhibition at 128 to 0.002 mg/L incubated for 18 hrs at 37 degC by agar dilution method. The following applies: IFO3167, 18 h. Format: functional. An outline of the steps: as §1
The test system of a further data set is Proteus mirabilis. As to the kind of experiment: Antibacterial activity against Proteus mirabilis IFO3849 assessed as growth inhibition at 128 to 0.002 mg/L incubated for 18 hrs at 37 degC by agar dilution method. The conditions noted are these: IFO3849, 18 h. Format: functional. An outline of the steps: as §1
For data set [3], the system named is Serratia marcescens. As to the kind of experiment: Antibacterial activity against Serratia marcescens IFO3736 assessed as growth inhibition at 128 to 0.002 mg/L incubated for 18 hrs at 37 degC by agar dilution method. It is filed as functional. The following applies: IFO3736, 18 h. An outline of the steps: as §1
In data set [4] the test system is Serratia marcescens. As to the kind of experiment: Antibacterial activity against Serratia marcescens T-55 assessed as growth inhibition at 128 to 0.002 mg/L incubated for 18 hrs at 37 degC by agar dilution method. It is filed as functional. The conditions noted are these: T-55, 18 h. The method in brief: as §1
The test system of the next data set is Morganella morganii. As to the kind of experiment: Antibacterial activity against Morganella morganii W1026 assessed as growth inhibition at 128 to 0.002 mg/L incubated for 18 hrs at 37 degC by agar dilution method. Format: functional. The conditions noted are these: W1026, 18 h. An outline of the steps: as §1
A further data set deals with Providencia rettgeri. As to the kind of experiment: Antibacterial activity against Providencia rettgeri W1008 assessed as growth inhibition at 128 to 0.002 mg/L incubated for 18 hrs at 37 degC by agar dilution method. The conditions noted are these: W1008, 18 h. Format: functional. An outline of the steps: as §1
For data set [5], the system named is Pseudomonas aeruginosa. As to the kind of experiment: Antibacterial activity against Pseudomonas aeruginosa IFO3445 assessed as growth inhibition at 128 to 0.002 mg/L incubated for 18 hrs at 37 degC by agar dilution method. Format: functional. The following applies: IFO3445, 18 h. The method in brief: as §1
Data set [6] has as its system Pseudomonas aeruginosa. As to the kind of experiment: Antibacterial activity against Pseudomonas aeruginosa E-2 assessed as growth inhibition at 128 to 0.002 mg/L incubated for 18 hrs at 37 degC by agar dilution method. The following applies: E-2, 18 h. Format: functional. The method in brief:
as §1

In data set [7] the test system is Pseudomonas aeruginosa. As to the kind of experiment: Antibacterial activity against Pseudomonas aeruginosa 15846 assessed as growth inhibition at 128 to 0.002 mg/L incubated for 18 hrs at 37 degC by agar dilution method. Format: functional. The following applies: Pseudomonas aeruginosa, 15846, 18 h. An outline of the steps:
as §1

Data set [8] has as its system Acinetobacter calcoaceticus. As to the kind of experiment: Antibacterial activity against Acinetobacter calcoaceticus Ac-54 assessed as growth inhibition at 128 to 0.002 mg/L incubated for 18 hrs at 37 degC by agar dilution method. It is filed as functional. The following applies: Ac-54, 18 h. The method in brief: as §1
Data set [9] can be described thus: Drug excretion in Sprague-Dawley rat urine at 10 mg/kg, po after 24 hrs by HPLC. Format: ADME, organism-based. The conditions noted are these: read-out: Drug excretion. An outline of the steps: (§2)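 Six-week male Sprague-Dawley rats, fasted overnight; oral dose suspended in 0.5% methylcellulose, iv dose dissolved in 0.04 N NaOH. Urine from intact rats in metabolic cages, bile from bile duct-cannulated rats, 0–24 h. Bile alkaline-hydrolysed (1 N NaOH, 37°C, 1 h) to convert glucuronides; HPLC with UV 290 nm and internal standard; % of dose; mean ± S.D., three rats.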

Data set [10] is described as follows: Drug excretion in Sprague-Dawley rat bile assessed as unmetabolized form at 10 mg/kg, po after 24 hrs by HPLC. Format: ADME, organism-based. The following applies: read-out: Drug excretion. An outline of the steps:
as §2

The nature of data set [11]: Oral drug absorption in Sprague-Dawley rat at 10 mg/kg, po after 24 hrs by HPLC. It is filed as ADME, organism-based. The conditions noted are these: in vivo. The method in brief:
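Absorption rate computed as total urinary plus biliary excretion (% of dose, summed means) after oral dosing divided by total after iv dosing; excretion measured in fasted male Sprague-Dawley rats by HPLC over 24 h, bile glucuronides alkaline-hydrolysed.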

Data set [12] can be described thus: Solubility of the compound in JP2 solution at pH 6.8 after 24 hrs at 25 degC by HPLC. It is filed as physicochemical. The method in brief: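 Excess solid shaken in JP2 (50 mM potassium dihydrogenphosphate, pH 6.8) at 25°C for 24 h to equilibrium, filtered 0.45 µm; filtrate concentration by reversed-phase UPLC, UV 290 nm; mean ± S.D., n=3.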
Data set [13] is described as follows: Passive permeability of the compound after 5 hrs at 25 degC by PAMPA assay. It is filed as physicochemical. The following applies: read-out: Peff. The method in brief:
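PAMPA: 10 µM compound in PBS with 5% MeOH in donor, PBS acceptor; 25°C, 5 h; both sides quantified by HPLC; Peff derived from donor/acceptor concentrations, volumes, 0.3 cm² filter area and 18,000 s; mean ± S.D., n=3.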
In general terms: The PAMPA barrier holds no transporters, so it reflects passive diffusion.

A short description of data set [14]: Drug excretion in Sprague-Dawley rat at 10 mg/kg, po after 24 hrs by HPLC. It is filed as ADME, organism-based. The conditions noted are these: in vivo, read-out: Drug excretion. The method in brief: as §2
The target in another data set is DNA gyrase (Escherichia coli, UniProt P0AES4+P0AES6). As to the kind of experiment: Inhibition of Escherichia coli DNA gyrase preincubated for 5 mins at 37 degC before addition of relaxed pBR322 as substrate by supercoiling assay. It is filed as protein-complex assay.
Data set [15] deals with Escherichia coli. As to the kind of experiment: Antibacterial activity against Escherichia coli NIHJ assessed as growth inhibition at 128 to 0.002 mg/L incubated for 18 hrs at 37 degC by agar dilution method. Format: functional. An outline of the steps:
as §1

Data set [16] concerns Escherichia coli. As to the kind of experiment: Antibacterial activity against Escherichia coli KC-14 assessed as growth inhibition at 128 to 0.002 mg/L incubated for 18 hrs at 37 degC by agar dilution method. Format: functional. The conditions noted are these: KC-14, 18 h. An outline of the steps:
as §1

Data set [17] concerns Escherichia coli. As to the kind of experiment: Antibacterial activity against Escherichia coli 177 assessed as growth inhibition at 128 to 0.002 mg/L incubated for 18 hrs at 37 degC by agar dilution method. Format: functional. The following applies: Escherichia coli, 177, 18 h. An outline of the steps:
as §1

A further data set concerns Citrobacter freundii. As to the kind of experiment: Antibacterial activity against Citrobacter freundii IFO1268 assessed as growth inhibition at 128 to 0.002 mg/L incubated for 18 hrs at 37 degC by agar dilution method. The conditions noted are these: IFO1268, 18 h. Format: functional. The method in brief: as §1

≈ marks a conversion by molar mass, not a printed value.

The source of these data is ChEMBL document CHEMBL3632612, “Discovery of WQ-3810: Design, synthesis, and evaluation of 7-(3-alkylaminoazetidin-1-yl)fluoro-quinolones as orally active antibacterial agents” (Eur J Med Chem, 2015).

Consider `CCCNC1CN(c2c(F)cc3c(=O)c(C(=O)O)cn(-c4nc(N)c(F)cc4F)c3c2C)C1`, for which the MIC in the data set with Klebsiella pneumoniae [1], with Klebsiella pneumoniae [2], in the data set on Salmonella typhimurium, with Enterobacter cloacae, with Proteus vulgaris and with Proteus mirabilis was 0.21 µg/mL (≈ 0.455 µM) in each case. Besides, the MIC in the data set on Serratia marcescens [3], in the data set with Serratia marcescens [4], with Morganella morganii, in the data set on Providencia rettgeri, in the data set on Pseudomonas aeruginosa [5] and with Pseudomonas aeruginosa [6] was 0.21 µg/mL (≈ 0.455 µM) in each case. Moreover, the MIC (as a rule, the smallest concentration in the dilution series that meets the test's criterion for growth inhibition) in the data set with Pseudomonas aeruginosa [7] was 0.21 µg/mL (≈ 0.455 µM); in data set [8] it was 0.21 µg/mL (≈ 0.455 µM); in the data set with Escherichia coli [15] it was 0.012 µg/mL (≈ 0.026 µM); in the data set with Escherichia coli [16] it was 0.012 µg/mL (≈ 0.026 µM); with Escherichia coli [17], 0.012 µg/mL (≈ 0.026 µM); with Citrobacter freundii it was 0.21 µg/mL (≈ 0.455 µM). In addition, the dose excreted at 24 h came to 17% in [9], 74% in data set [10] and 91% in [14]. Also, the Fa at 24 h in data set [11] was greater than 90%. Further, the concentration in solution in data set [12] (solubility at 24 h) came to 41 µg/mL (≈ 88.9 µM). In addition, the Papp at 5 h in data set [13] amounted to 1.1 ×10⁻⁶ cm/s. Half-maximal inhibition against DNA gyrase (IC50) was put at 412 nM.
Consider `Cc1c(N2CC(NC(C)C)C2)c(F)cc2c(=O)c(C(=O)O)cn(-c3nc(N)c(F)cc3F)c12`, for which the minimum inhibitory concentration (MIC) in the data set on Klebsiella pneumoniae [1], in the data set with Klebsiella pneumoniae [2], in the data set on Salmonella typhimurium, with Enterobacter cloacae, in the data set on Proteus vulgaris and in the data set with Proteus mirabilis was 0.17 µg/mL (≈ 0.368 µM) in each case. Further, the MIC in the data set with Serratia marcescens [3], with Serratia marcescens [4], with Morganella morganii, with Providencia rettgeri, in the data set with Pseudomonas aeruginosa [5] and with Pseudomonas aeruginosa [6] was 0.17 µg/mL (≈ 0.368 µM) throughout. Also, the MIC was 0.17 µg/mL (≈ 0.368 µM) with Pseudomonas aeruginosa [7]; 0.17 µg/mL (≈ 0.368 µM) in data set [8]; 0.01 µg/mL (≈ 0.0217 µM) in the data set on Escherichia coli [15]; 0.01 µg/mL (≈ 0.0217 µM) in the data set on Escherichia coli [16]; 0.01 µg/mL (≈ 0.0217 µM) with Escherichia coli [17]; 0.17 µg/mL (≈ 0.368 µM) in the data set on Citrobacter freundii. The dose excreted at 24 h was determined as 24% in data set [9], 68% in data set [10] and 92% in [14]. In [11], the Fa at 24 h was greater than 90%. Further, the concentration in solution in [12] (solubility at 24 h) came to 41 µg/mL (≈ 88.9 µM). The Papp at 5 h in data set [13] turned out to be 1.2 ×10⁻⁶ cm/s. Half-maximal inhibition at DNA gyrase (IC50) was put at 433 nM.
Take `C[C@H]1COc2c(N3CCN(C)CC3)c(F)cc3c(=O)c(C(=O)O)cn1c23.C[C@H]1COc2c(N3CCN(C)CC3)c(F)cc3c(=O)c(C(=O)O)cn1c23.O` [LEVOFLOXACIN]: the MIC with Klebsiella pneumoniae [1], in the data set on Klebsiella pneumoniae [2], in the data set with Salmonella typhimurium, in the data set with Enterobacter cloacae, in the data set on Proteus vulgaris and with Proteus mirabilis was 0.12 µg/mL each time. In addition, the MIC in the data set with Serratia marcescens [3] is 0.12 µg/mL; in the data set on Serratia marcescens [4], 0.12 µg/mL; in the data set on Morganella morganii, 0.12 µg/mL; in the data set with Providencia rettgeri it was 0.12 µg/mL; in data set [8], 0.12 µg/mL; with Escherichia coli [15], 0.019 µg/mL. In addition, the MIC in the data set on Escherichia coli [16] was found to be 0.019 µg/mL; in the data set with Escherichia coli [17], 0.019 µg/mL; with Citrobacter freundii, 0.12 µg/mL.
